Shown are actives, neighbours in structure and some others; about 0.99% of the full set was active somewhere.
ABCG2 inh: human ABCG2 inhibition, ABCB1 as counter-screen; Q9UNQ0; IgMXP3 cells, JC-1 efflux, flow cytometry; inhibition, % at 6.6 µM; 190,000 compounds, 0.1% hits;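 active means inhibition above 80%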;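 further: 0% = DMSO and 100% = nicardipine control wells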
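Test system: ABCG2 IgMXP3 and barcoded ABCB1 CCRF-Adr cell mix; Schedule: cells with compound and JC-1, 10 min at 25 °C, rotating, no wash; Technique: flow cytometry of retained JC-1 fluorescence; Measure: % inhibition of efflux relative to nicardipine and DMSO; Controls: nicardipine high and DMSO low controls.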
Tn6 DDE FP: disrupts Tn6 cyclic peptide binding to fibrin D-Dimer-E complex; P02675; Fibrin DD(E) TRITC-Tn6 fluorescence polarization displacement; inhibition, % at 8.3 µM; 370,000 compounds, 0.21% hits; AID 720509;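 active means inhibition above a per-campaign cutoff: mean of compounds within control limits plus 3 SD, cut at about 15% in these data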;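 further: 0% = median of all compound wells on the plate and 100% = blocking peptide control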
GRK2 inh: inhibitors of human GRK2 displacing RNA aptamer; 330,000 compounds, 0.59% hits; bead flow cytometry, FAM-aptamer displacement from GRK2; inhibition of aptamer binding, % at 10 µM; AID 488847;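 active means inhibition of aptamer binding above 40%, roughly 3 SD of noise, on plates passing a quality check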;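 further: median bead fluorescence of bound FAM aptamer so fluorescent compounds give negative values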
Target sequence (P25098 whole entry, looked up): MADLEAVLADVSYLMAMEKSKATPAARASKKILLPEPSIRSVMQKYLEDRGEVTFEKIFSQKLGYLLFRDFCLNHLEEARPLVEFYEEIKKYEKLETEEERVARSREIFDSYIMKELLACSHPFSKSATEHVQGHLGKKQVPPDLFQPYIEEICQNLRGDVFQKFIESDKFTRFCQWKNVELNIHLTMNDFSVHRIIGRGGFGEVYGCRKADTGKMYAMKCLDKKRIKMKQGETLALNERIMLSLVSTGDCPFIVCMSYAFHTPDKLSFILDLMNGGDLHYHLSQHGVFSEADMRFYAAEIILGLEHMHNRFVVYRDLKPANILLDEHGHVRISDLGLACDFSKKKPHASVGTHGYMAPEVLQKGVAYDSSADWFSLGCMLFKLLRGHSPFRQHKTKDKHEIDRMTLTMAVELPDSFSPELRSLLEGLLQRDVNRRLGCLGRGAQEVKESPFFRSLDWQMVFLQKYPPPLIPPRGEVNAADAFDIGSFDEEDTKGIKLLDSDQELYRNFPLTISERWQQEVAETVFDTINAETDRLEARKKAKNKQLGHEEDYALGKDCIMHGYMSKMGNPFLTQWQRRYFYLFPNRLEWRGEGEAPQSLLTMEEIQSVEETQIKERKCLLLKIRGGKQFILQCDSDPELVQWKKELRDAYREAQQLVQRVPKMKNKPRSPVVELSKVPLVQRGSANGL
ABCB1 block: human ABCB1 inhibition, ABCG2 as counter-screen; CCRF-Adr cells, JC-1 efflux, flow cytometry; inhibition, % at 6.6 µM; 190,000 compounds, 0.067% hits; in the data active means inhibition above about 40%;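 further: 0% = vehicle and 100% = reference inhibitor; higher value means more JC-1 retained so stronger ABCB1 efflux block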
Tn7 DDE FP: disrupts Tn7 cyclic peptide binding to fibrin D-Dimer-E complex; FP displacement of FITC-Tn7 peptide from fibrin DD(E); 0% = median of compound wells per plate; inhibition, % at 8.3 µM; 370,000 compounds, 0.13% hits; AID 720508;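 active means inhibition above the mean of compounds falling within the control limits plus 3 SD of them, cut at about 14% in these data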;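 further: 0% = plate median of compound wells and 100% = 10 µM Aha-Tn7 peptide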
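system = human fibrin DD(E) protein | quantity = DD(E) 2 µM final | medium = Tris/NaCl/CaCl2 buffer, pH 7.8 | also added = labelled Tn7 tracer, 0.1 µM | compound dosing = single point at 8.3 µM | timing = compound with protein 10 min, then 3 h after probe, room temperature | signal = FP measurement | benchmarks = Aha-Tn7 high control | repeats = one replicate per compound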
Insulin prom up: MIN6 insulin promoter up-regulation; MIN6 insulin promoter-GFP reporter, high-content imaging; stronger effect = higher value; z-score at 5 µM; 190,000 compounds, 0.3% hits; AID 1625;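 active means z-score above 3 at 5 µM with at least 500 cells counted in the well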
DDE Tn6 FP ctr: DD(E)-Tn6 binding inhibition, counter-screen. shares compounds with Tn6 DDE FP. Fibrin DD(E), TRITC-Tn6 fluorescence polarization displacement; 0% = median of compound wells, not DMSO. inhibition, % at 8.3 µM. 680 compounds, 2% hits. AID 720621;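 active means inhibition above the mean of test compounds lying between the control limits plus 3 SD of those, cut at about 14% in these data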;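 further: 0% = median of compound wells and 100% = wells with Aha-Tn7 blocking peptide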
Tn6 DDE conf: confirmation of inhibitors of Tn6 binding to human fibrin DD(E) | shares compounds with Tn6 DDE FP | 680 compounds, 10% hits | FP displacement of TRITC-Tn6 peptide from DD(E); 0% = per-plate median of test wells | inhibition, % at 8.3 µM | AID 720631;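 active means inhibition above the mean of compounds lying within the control limits plus 3 SD, cut at about 16% in these data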;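 further: 100% = high control wells holding a competing inhibitor peptide at 10 µM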
The depositor's hits bear a star; · = not tested or not shown.

SMILES	ABCG2 inh	Tn6 DDE FP	GRK2 inh	ABCB1 block	Tn7 DDE FP	Insulin prom up	DDE Tn6 FP ctr	Tn6 DDE conf
COc1cccc(NC(=S)NCc2ccc3c(c2)cc(C)n3C)c1	-1.5	9.7	·	-0.7	6.2	-1.1	·	·
CCOC(=O)[C@]12CCCC=C1N(Cc1ccc(OC)cc1)C(=O)[C@@H]2CC(=O)N1CCN(C(=O)C2CC2)CC1	·	2.6	·	·	3.1	·	·	·
COc1ccccc1NC(=O)/C=C/c1ccc(OC)c(S(=O)(=O)N2CCOCC2)c1	8.5	16.8*	1.0	1.2	8.7	-0.16	3.3	-1.6
CCC(=O)NC(Nc1sc2c(c1C(=O)OC)CCN(C)C2)(C(F)(F)F)C(F)(F)F	0.1	17.1*	0.0	0.1	2.1	·	1.4	-0.3
CC(C)C[C@H](NC(C)(C)C(=O)NC1CCCCC1)C(=O)NCCc1c[nH]c2ccccc12	·	0.8	·	·	6.1	·	·	·
CCOC(=O)N1Cc2cc3ccccc3nc2C1	·	1.8	·	·	-5.2	·	·	·
CC(C)C(Cl)=NOC(=O)Nc1ccc(S(N)(=O)=O)cc1	·	15.9*	·	·	-11.0	·	6.6	7.9
CN(c1ccccc1)S(=O)(=O)c1ccc(Cl)c(C(=O)Nc2ccc(-c3nc4ccccc4[nH]3)cc2)c1	-9.5	38.6*	1.0	-0.9	11.1	-0.18	-1.2	21.2*
Fc1cccc(Cl)c1CNc1ccc(N2CCCC2)cc1	-0.2	20.4*	0.0	-0.8	1.6	0.24	1.3	1.0
O=C1c2c(O)cccc2C(C2OC(CO)[C@@H](O)[C@H](O)[C@H]2O)c2cc(CO)cc(O)c21 (some centres undefined)	·	-0.7	2.0	·	-0.6	·	·	·
O=C(C1CC(=O)N(C2CCCC2)C1)N1CCN(c2ccccc2F)CC1 (centres undefined)	3.0	1.1	0.0	0.6	4.1	-1.28	·	·
CCOC(=O)C1(C)C=C(Nc2ccc(O)cc2)C(=O)N1c1ccc(O)cc1 (centres undefined)	1.6	23.7*	6.0	0.3	2.8	0.92	-0.9	-14.9
O=c1c2ccc(F)cc2nc2sc(Nc3ccc4c(c3)CCC4)nn12	·	-2.4	·	·	8.0	·	·	·
C[C@@H]1CN(Cc2nc(-c3ccc(Cl)cc3)no2)C[C@H](C)O1	3.4	16.9*	0.0	0.4	-3.1	0.17	-0.6	-3.8
N#Cc1cc2nc(O)c(O)nc2cc1[N+](=O)[O-]	·	-2.0	1.0	·	-3.2	·	·	·
Cc1ccc2oc(=O)c3cnn(CC(=O)NCCN(C)C)c3c2c1	4.8	2.4	1.0	0.6	-8.9	0.29	·	·
COc1ccc(NC(=O)CSCC(=O)Nc2sccc2C#N)cc1	·	16.3*	3.0	·	6.3	·	1.0	5.6
Cc1cc(C)cc(NC(=S)N2CCN(c3ncc(C(F)(F)F)cc3Cl)CC2)c1	·	-0.5	0.0	·	-6.4	0.44	·	·
COc1ccc(CN(CCN2CCOCC2)C(=O)c2cc(F)ccc2F)cc1OC	·	-0.9	·	·	-1.8	·	·	·
COc1ccc2cc(C(=O)Nc3ccccc3)sc(=O)c2c1OC	4.8	-0.1	6.0	0.3	2.0	-0.28	·	·
Cc1cc(NC(=O)c2ccc(NS(=O)(=O)c3ccc(F)cc3)cc2)no1	·	16.7*	·	·	2.0	·	1.5	-5.1
CC(C)C(=O)N1CC[C@H]2[C@H](CCCN2Cc2ccc(F)cc2)C1	·	-0.2	·	·	1.9	·	·	·
Cc1cccc(NC(=O)NCc2ccc3c(c2)cc(C)n3C)c1	-0.9	46.0*	31.0	-0.3	-4.6	-0.3	0.4	9.5
CCCCn1c(N)c(N(CCOC)C(=O)c2ccc(Cl)c(S(=O)(=O)N3CCCCC3)c2)c(=O)[nH]c1=O	·	-4.3	2.0	·	4.7	·	·	·
Cc1cccc(C)c1-n1nnnc1C1(C)CCC(=O)N1Cc1ccc(F)cc1 (centres undefined)	·	-0.9	·	·	1.6	·	·	·
SMILES	ABCG2 inh	Tn6 DDE FP	GRK2 inh	ABCB1 block	Tn7 DDE FP	Insulin prom up	DDE Tn6 FP ctr	Tn6 DDE conf
CC(C)N1CCCCC(NC(=O)c2ccc(-c3ccccc3)cc2)C1=O (centres undefined)	·	-0.5	·	·	-1.4	·	·	·
CC(COC(=O)c1ccccc1)(COC(=O)c1ccccc1)/[N+]([O-])=C/c1ccccc1	-5.6	4.8	3.0	0.8	-3.8	·	·	·
O=C(N[C@H](Cc1ccccc1)C(=O)NCc1ccccn1)[C@H]1O[C@@H](n2ccc(=O)[nH]c2=O)[C@H](O)[C@@H]1O	·	7.8	·	·	-6.1	·	·	·
Cc1cc2cc(CNC(=O)c3ccc(S(=O)(=O)N4CCOCC4)cc3)ccc2n1C	1.6	52.9*	26.0	1.6	2.5	0.35	5.3	19.2*
Cc1cc(C)cc(C(=O)OCCN(C)C2CN(Cc3cn(Cc4ccc([N+](=O)[O-])cc4)nn3)S(=O)(=O)C2)c1 (centres undefined)	·	0.1	·	·	4.0	·	·	·
CC(C)C(=O)NCCc1nc2ccccc2n1CCOc1ccccc1	21.7	15.4*	0.0	0.6	0.5	-0.5	9.0	8.0
Cc1csc(NC(=O)c2ccc(COc3cccc(F)c3)o2)n1	·	5.2	·	·	-6.9	·	·	·
COc1cc2sc3ccc(-c4ccc(CN5CCOCC5)cc4)cc3c(=O)c2cc1OC	·	17.6*	0.0	·	1.4	·	4.9	-3.5
COc1cc(/C=C/C(=O)N2CCN(c3ccccn3)CC2)cc(OC)c1OC	·	-13.4	0.0	·	-2.0	·	·	·
CC1(C)c2ccccc2N2CC(=O)N(CC(N)=O)C21C (centres undefined)	-0.5	76.3*	8.0	-0.2	-12.3	0.68	-3.0	-5.0
COc1ccccc1N1CCN(/N=C/c2ccc(C(=O)O)cc2)CC1	·	16.6*	0.0	·	-6.0	·	-3.0	-7.7
CCOC(=O)C1CCCN(c2c(NCCc3ccc(C)cc3)c(=O)c2=O)C1 (centres undefined)	·	17.3*	0.0	·	1.5	-0.82	2.7	-9.8
O=[N+]([O-])c1cccc(-c2cc3cccc[n+]3cc2-c2cccc([N+](=O)[O-])c2)c1	5.2	3.5	0.0	0.3	-5.5	-0.28	·	·
O=C1S/C(=C\c2ccc(N3CCOCC3)o2)C(=O)N1c1ccccc1	1.5	5.6	0.0	0.1	2.4	·	·	·
Cc1cc(CN(C)C(=O)CC2C(=O)NCCN2Cc2ccc(-c3ccccc3)cc2)on1 (centres undefined)	·	15.9*	0.0	·	2.1	·	-2.3	-13.8
COC(=O)C1CN(Cc2ccc(OC)cc2)CCS(=O)(=O)N1Cc1cn(Cc2ccccc2)nn1 (centres undefined)	·	1.1	·	·	6.8	·	·	·
